# Where a name gives a salt, the structure may show the parent alone.
# Experiments:
# SD rats = assay: Acute toxicological study; type: in vivo, rat
# ZDF rats = assay: Antidiabetic study, HbA1c in ZDF rats; type: in vivo, rat; settings: for HbA1c-lowering / antidiabetic effect (in words): repeated oral dosing BID, ZDF rats aged 11 to 13 weeks
# Summary of the method: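 Male ZDF rats, 11 weeks old, allocated by HbA1c, fasting blood glucose and body weight. Test compound or metformin suspended in 5% gum Arabic, given orally twice daily and dosed on the latest body weight for 6 weeks. Body weight and food intake monitored. HbA1c measured by analyser, expressed as change from baseline; mean ± SE, n = 16 or 8; compared with vehicle group.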
# [1] = system: NaCT-expressing CHO cells; assay: TCA cycle activation assay; type: cell-based
# Summary of the method: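 Stably transfected CHO-K1 cells express NaCT (pME18S, then pcDNA3.1(+) vectors); control CHO cells carry vector without the NaCT gene. Cells take up [1,5-14C]citric acid. TCA cycle activation is read as the reduction in residual intracellular radioactivity as the citrate is metabolised. Run with and without antimycin A (complex III inhibitor).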
# HepG2 cells = assay: Oxygen consumption rate; type: cell-based, human; settings: in the presence of oligomycin, P < 0.01 vs DMSO
# [2] = Plasma pharmacokinetic study in SD rats; settings: rat, in vivo
# Summary of the method: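 Male SD rats, 6–7 weeks old; test compound given as oral suspension by body weight, two animals per compound. Tail-vein blood was collected. Plasma was mixed with 10-fold acetonitrile–methanol (1:1), centrifuged, and the supernatant analysed by LC-ESI-MS/MS (C18 column, ammonium acetate/acetonitrile gradient, negative-ion selected reaction monitoring). Plasma detection limit 0.01 μg/mL.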
# Tissue distribution = type: in vivo, rat; settings: 2 h after 10 mg/kg p.o., SD rats, mean of 2 animals; detection limit 0.04 μg/g
# Summary of the method: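 Male SD rats, 6–7 weeks old, given test compound as oral suspension, two animals per compound; values are means of 2. Liver and brain homogenates and plasma were mixed with 10-fold acetonitrile–methanol (1:1), centrifuged, and supernatants analysed by LC-ESI-MS/MS in negative-ion SRM mode. Detection limits 0.01 μg/mL (plasma) and 0.04 μg/g (liver, brain).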
compound,measurement,setting,value
"N#Cc1[nH]nnc1-c1cccc(OCc2cc(C(F)(F)F)ccc2C(F)(F)F)c1 [Compound 3a, 5-{3-[2,5-Bis(trifluoromethyl)benzyloxy]phenyl}-3H-[1,2,3]triazole-4-carbonitrile]",Deaths,"SD rats; 300 mg/kg single dose, after hyperthermia and hyperglycemia",one of three
"CN(C)C(=N)N=C(N)N [metformin, 1,1-Dimethyl biguanide (metformin) hydrochloride, reference compound]","Effect on HbA1c, monotherapy (in words)","ZDF rats; 100 mg/kg/day alone, 6-week, ZDF rats",no effect
"Cc1sc(-c2ccc(C(F)(F)F)cc2)nc1-c1nn(C)nc1C#N [Compound 4, 2-Methyl-5-{5-methyl-2-[4-(trifluoromethyl)phenyl]thiazol-4-yl}-2H-1,2,3-triazole-4-carbonitrile]",Activation of the TCA cycle (in words),[1],did not occur
"N#Cc1[nH]nnc1-c1cccc(-c2cc(F)cc(C(F)(F)F)c2)c1 [Compound 3b, 5-(3′-Fluoro-5′-trifluoromethyl-[1,1-biphenyl]-3-yl)-3H-[1,2,3]triazole-4-carbonitrile]",Doses elevating rectal temperature,"SD rats; single dose, SD rats, 8 h after dosing",no elevation of rectal temperature was observed
same,HbA1c-lowering / antidiabetic effect (in words),ZDF rats,remarkable antidiabetic effect
"N#CC(C#N)=NNc1ccc(OC(F)(F)F)cc1 [FCCP, Carbonyl cyanide p-trifluoromethoxyphenylhydrazone]",Concentration significantly increasing OCR,HepG2 cells,0.25 µM
"N[C@@H](CC(=O)N1CCn2c(nnc2C(F)(F)F)C1)Cc1cc(F)c(F)cc1F [sitagliptin, Sitagliptin phosphate hydrate, reference compound]",Reduction of HbA1c change from the vehicle value,"ZDF rats; monotherapy 10 mg/kg/day, 6-week, vehicle 2.97% points",11.4%
"O=[N+]([O-])c1ccc(O)c([N+](=O)[O-])c1 [DNP, 2,4-dinitrophenol]",Concentration significantly increasing OCR,HepG2 cells,40 µM
"N#Cc1[nH]nnc1-c1cc(Cl)cc(/C=C/c2cccc(C(F)(F)F)c2)c1 [Compound 3c, (E)-5-(3-Chloro-5-(3-(trifluoromethyl)styryl)phenyl)-3H-1,2,3-triazole-4-carbonitrile]",HbA1c-lowering / antidiabetic effect (in words),ZDF rats,significant HbA1c lowering effect
same,In vitro activity relative to compound 1,[1]; EC50 of the TCA activation,one-third
same,Metabolite finding in PK study,[2],a metabolite implying the possibility of future adverse effects was found
"N#Cc1[nH]nnc1-c1csc(-c2ccc(Cl)cc2)n1 [Compound 3d, 5-[2-(4-Chlorophenyl)-thiazol-4-yl]-3H-[1,2,3]triazole-4-carbonitrile]","Brain distribution, concentration",Tissue distribution,indetectable
same,HbA1c-lowering / antidiabetic effect (in words),ZDF rats,prominent
